Assay [1] in a line: Growth inhibition against CHO-derived cell line AA8. The format is functional, cell-based, Cricetulus griseus. In short, it runs like this:
(§1)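 Log-phase AA8 (200 viable cells/well) or UV4 (300 viable cells/well) cells with 5000 lethally irradiated AA8 feeder cells per well, in α-MEM with 10% heat-inactivated fetal calf serum. Cell mass read after 72-78 h by methylene blue protein staining and absorbance. IC50 = concentration reducing cell mass to 50% of the mean of 8 same-plate controls; means of at least 3 determinations ± SEM. Hypersensitivity factor = aerobic IC50(AA8)/IC50(UV4).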

Assay [2] in a line: (§2) Cytotoxicity was measured for 90% kill in UV4 cells under aerobic conditions. Format: functional, Cricetulus griseus. In short, it runs like this: (§3)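 Clonogenic assay in magnetically stirred 10-mL suspensions of late log-phase UV4 cells at 2×10^6 cells/mL, 37 °C, continuously gassed with 5% CO2 in air or N2; samples removed periodically across a range of drug concentrations. CT10 (concentration × time for 10% survival) taken from survival curves; hypoxic selectivity = ratio of aerobic to hypoxic CT10.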

Assay [3] can be described thus: Hypersensitivity factor is the ratio of IC50(AA8) to IC50(UV4) under aerobic conditions. Format: functional. In short, it runs like this:
as §1

Assay [4] in a line: Ratio of aerobic CT10 to that of hypoxic CT10 (for a 1-h exposure). The format is functional. The gist of the method: as §3
The test system of a further assay is UV4. The description is as §2. The format is functional. Conditions: Cricetulus griseus. In short, it runs like this: as §3
The nature of assay [5]: Ratio of aerobic CT10 to that of hypoxic CT10. The format is functional. The gist of the method: as §3
Assay [6] in a line: Growth inhibition against CHO-derived cell line AA8 (Non toxic at solubility limit) [RB6145 used as positive control]. The format is functional, cell-based, Cricetulus griseus. In short, it runs like this:
as §1

Assay [7] can be described thus: Hypersensitivity factor is the ratio of IC50(AA8) to IC50(UV4) under aerobic conditions; ND = Nontoxic at the solubility level. The format is functional. In short, it runs like this:
as §1

[8] abbreviates: Cricetulus griseus, CHO-derived.

One may read the IC50 as the concentration that inhibits the measured activity by half.

In assay [1] (setting [8]), `O=[N+]([O-])c1nccn1CC(O)CNCCBr` (stereo not given) had an IC50 of 145 µM. The molecule also returned a CT10 in assay [2] of 6600 µM·h. Further, the HF ratio in assay [3] was found to be 5.9. Besides, the Ratio in assay [4] came out at 50.
For `CCN(CC)CCN`, the half-inhibitory concentration (IC50) in assay [1] (setting [8]) was determined as 19000 µM. For the same molecule, the HF ratio in assay [3] came out at 0.99.
Taken in the same sequence, the figures for `ClCCNCCNCCCl` were 30 µM and 29.
Taken in the same sequence, the figures for `CCNCCNCC` were 2400 µM and 0.7.
“Bis (2,4-pentanedionato) (N,N'-bis(2-chloroethyl)ethylenediamine)cobalt(III) Percholate [listing 1 of 2 here]” returned an IC50 in assay [1] (cho-derived) of 890 µM.
On to “Bis (2,4-pentanedionato) (N,N'-bis(2-chloroethyl)ethylenediamine)cobalt(III) Percholate [listing 2 of 2 here]”, for which the CT10 in the assay with UV4 was found to be 21500 µM·h. Moreover, the HF ratio in assay [3] was 14. For the same molecule, in assay [5], the Ratio turned out to be 1.6.
In turn, “Bis (2,4-pentanedionato) (N,N'-bis(2-diethylethylenediamine)cobalt(III) Percholate [listing 1 of 2 here]” yielded an IC50 in assay [6] of over 5000 µM.
On to “Bis (2,4-pentanedionato) (N,N'-bis(2-diethylethylenediamine)cobalt(III) Percholate [listing 2 of 2 here]”, for which the HF ratio result in assay [7] is “Nontoxic”.
“Bis (2,4-pentanedionato) (N,N-bis(2-chloroethyl)ethylenediamine)cobalt(III) Percholate [listing 1 of 2 here]” registered an IC50 in assay [1] (cho-derived) of 3.1 µM.
“Bis (2,4-pentanedionato) (N,N-bis(2-chloroethyl)ethylenediamine)cobalt(III) Percholate [listing 2 of 2 here]”: the CT10 in the assay with UV4 stood at 0.64 µM·h. Further, the HF ratio in assay [3] was determined as 64. Also, the Ratio in assay [5] was 1.9.
“Bis (2,4-pentanedionato) (N,N-diethylethylenediamine)cobalt(III) Percholate [listing 1 of 2 here]”: the IC50 in assay [1] (cho-derived) was 34 µM.
On to “Bis (2,4-pentanedionato) (N,N-diethylethylenediamine)cobalt(III) Percholate [listing 2 of 2 here]”, for which the HF ratio in assay [3] was determined as 0.9.
As for “Bis (3-chlorol-2,4-pentanedionato) (N,N-bis(2-chloroethyl)ethylenediamine)cobalt(III) Percholate [listing 1 of 2 here]”, in assay [1] (cho-derived), the IC50 was 26 µM.
In the case of “Bis (3-chlorol-2,4-pentanedionato) (N,N-bis(2-chloroethyl)ethylenediamine)cobalt(III) Percholate [listing 2 of 2 here]”, the HF ratio in assay [3] turned out to be 13.
For “Bis (3-ethyl-2,4-pentanedionato) (N,N'-bis(2-chloroethyl)ethylenediamine)cobalt(III) Percholate [listing 1 of 2 here]”, in assay [1] (cho-derived), the IC50 stood at 139 µM.
With “Bis (3-ethyl-2,4-pentanedionato) (N,N'-bis(2-chloroethyl)ethylenediamine)cobalt(III) Percholate [listing 2 of 2 here]”, in assay [3], the HF ratio is 4.8.
Molecule “Bis (3-ethyl-2,4-pentanedionato) (N,N-bis(2-chloroethyl)ethylenediamine)cobalt(III) Percholate [listing 1 of 2 here]” showed an IC50 in assay [1] (cho-derived) of 2.3 µM.
In the assay on UV4, “Bis (3-ethyl-2,4-pentanedionato) (N,N-bis(2-chloroethyl)ethylenediamine)cobalt(III) Percholate [listing 2 of 2 here]” gave a CT10 of 0.51 µM·h. Moreover, the HF ratio in assay [3] worked out at 20. The Ratio in assay [5] was 4.9.
In the case of “Bis (3-methyl-2,4-pentanedionato) (N,N'-bis(2-chloroethyl)ethylenediamine)cobalt(III) Percholate [listing 1 of 2 here]”, the IC50 in assay [1] (cho-derived) was 650 µM.
In the assay on UV4, “Bis (3-methyl-2,4-pentanedionato) (N,N'-bis(2-chloroethyl)ethylenediamine)cobalt(III) Percholate [listing 2 of 2 here]” gave a CT10 of over 2720 µM·h. Further, in assay [3], the HF ratio came to 2.7. Besides, the Ratio in assay [5] is over 1.
Take “Bis (3-methyl-2,4-pentanedionato) (N,N-bis(2-chloroethyl)ethylenediamine)cobalt(III) Percholate [listing 1 of 2 here]”: in assay [1] (cho-derived), the midpoint of inhibition, the IC50, lay at 4.6 µM.
Consider “Bis (3-methyl-2,4-pentanedionato) (N,N-bis(2-chloroethyl)ethylenediamine)cobalt(III) Percholate [listing 2 of 2 here]”, for which the CT10 in the assay with UV4 came to 2.4 µM·h. In assay [3], the HF ratio came to 48. In addition, in assay [5], the Ratio was 20.
In assay [1] (cho-derived), “Bis (3-n-propyl-2,4-pentanedionato) (N,N-bis(2-chloroethyl)ethylenediamine)cobalt(III) Percholate [listing 1 of 2 here]” registered an IC50 of 1.35 µM.
The same measure, in the same setting: in the case of “Bis (3-n-propyl-2,4-pentanedionato) (N,N-bis(2-chloroethyl)ethylenediamine)cobalt(III) Percholate [listing 2 of 2 here]” it was 18.5 µM.
